Test results from ChEMBL document CHEMBL4699429, “Novel 1,3,4-thiadiazole compounds as potential MAO-A inhibitors - design, synthesis, biological evaluation and molecular modelling” (RSC Med Chem, 2020).

What follows are molecules tested against T1, Amine oxidase [flavin-containing] A (Homo sapiens, UniProt P21397) (assay: Inhibition of human recombinant MAO-A at 0.01 nM using tyramine as substrate preincubated with enzyme for 30 mins followed by incubation with substrate for 30 mins by Amplex Red reagent based fluorometric method relative to control). Conditions: 0.5 h, time 60 min.
T1 sequence (P21397 whole entry): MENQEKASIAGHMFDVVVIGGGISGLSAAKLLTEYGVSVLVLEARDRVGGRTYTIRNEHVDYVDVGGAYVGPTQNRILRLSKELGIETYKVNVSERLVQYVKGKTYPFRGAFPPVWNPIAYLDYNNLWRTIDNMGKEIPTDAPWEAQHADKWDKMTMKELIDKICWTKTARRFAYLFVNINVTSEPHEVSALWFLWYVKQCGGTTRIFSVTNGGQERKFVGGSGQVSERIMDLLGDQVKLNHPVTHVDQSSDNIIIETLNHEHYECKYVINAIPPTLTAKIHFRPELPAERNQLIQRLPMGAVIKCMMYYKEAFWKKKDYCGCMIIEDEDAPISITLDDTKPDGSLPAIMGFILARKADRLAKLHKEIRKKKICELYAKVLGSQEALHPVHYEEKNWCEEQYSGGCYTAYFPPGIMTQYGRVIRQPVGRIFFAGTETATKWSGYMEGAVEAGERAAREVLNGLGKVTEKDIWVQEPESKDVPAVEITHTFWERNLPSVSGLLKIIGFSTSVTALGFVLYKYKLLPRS
Summary of the method: (§1)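 Recombinant hMAO-A at 0.5 U/mL in phosphate buffer. Inhibitors are dissolved in 2% DMSO and preincubated with enzyme at 37 °C for 30 min. The working solution is then added: horseradish peroxidase, Amplex (Ampliflu) red and tyramine. Fluorescence (Ex/Em 535/587 nm) is read at 5-min intervals over 30 min at 37 °C. Controls use 2% DMSO. Background without enzyme is subtracted. Peroxidase interference is checked with H2O2.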

SMILES | inhibition at 10 pM [%]
CC(C)Nc1nnc(SCC(=O)N(Cc2cccc([N+](=O)[O-])c2)c2ccc(F)cc2)s1 | 6.87
COCCNc1nnc(SCC(=O)N(Cc2cccc([N+](=O)[O-])c2)c2ccc(F)cc2)s1 | 13.5
CCCCNc1nnc(SCC(=O)N(Cc2cccc([N+](=O)[O-])c2)c2ccc(F)cc2)s1 | 6.94

Each molecule was assayed against T1, Amine oxidase [flavin-containing] A (assay: Inhibition of human recombinant MAO-A at 0.01 uM using tyramine as substrate preincubated with enzyme for 30 mins followed by incubation with substrate for 30 mins by Amplex Red reagent based fluorometric method relative to control). Conditions: 0.5 h, time 60 min.
Summary of the method: as §1

SMILES | inhibition at 0.01 µM [%]
CC(C)Nc1nnc(SCC(=O)N(Cc2cccc([N+](=O)[O-])c2)c2ccc(F)cc2)s1 | 23.9
COCCNc1nnc(SCC(=O)N(Cc2cccc([N+](=O)[O-])c2)c2ccc(F)cc2)s1 | 34.7
CCCCNc1nnc(SCC(=O)N(Cc2cccc([N+](=O)[O-])c2)c2ccc(F)cc2)s1 | 30

The molecules below were run against T1, Amine oxidase [flavin-containing] A (assay: Inhibition of human recombinant MAO-A at 1 nM using tyramine as substrate preincubated with enzyme for 30 mins followed by incubation with substrate for 30 mins by Amplex Red reagent based fluorometric method relative to control). Conditions: 0.5 h, time 60 min.
Summary of the method: as §1

SMILES | inhibition at 0.001 µM [%]
CC(C)Nc1nnc(SCC(=O)N(Cc2cccc([N+](=O)[O-])c2)c2ccc(F)cc2)s1 | 13.6
COCCNc1nnc(SCC(=O)N(Cc2cccc([N+](=O)[O-])c2)c2ccc(F)cc2)s1 | 26.9
CCCCNc1nnc(SCC(=O)N(Cc2cccc([N+](=O)[O-])c2)c2ccc(F)cc2)s1 | 19.7

Each molecule was assayed against T1, Amine oxidase [flavin-containing] A (assay: Inhibition of human recombinant MAO-A at 100 uM using tyramine as substrate preincubated with enzyme for 30 mins followed by incubation with substrate for 30 mins by Amplex Red reagent based fluorometric method relative to control). Conditions: 0.5 h, time 60 min.
Summary of the method: as §1

SMILES | inhibition at 100 µM [%]
CC(C)Nc1nnc(SCC(=O)N(Cc2cccc([N+](=O)[O-])c2)c2ccc(F)cc2)s1 | 89.1
COCCNc1nnc(SCC(=O)N(Cc2cccc([N+](=O)[O-])c2)c2ccc(F)cc2)s1 | 91.5
CCCCNc1nnc(SCC(=O)N(Cc2cccc([N+](=O)[O-])c2)c2ccc(F)cc2)s1 | 82.3

These molecules were tested against T1, Amine oxidase [flavin-containing] A (assay: Inhibition of human recombinant MAO-A using tyramine as substrate preincubated with enzyme for 30 mins followed by incubation with substrate for 30 mins by Amplex Red reagent based fluorometric method). Conditions: not given.
Summary of the method: as §1, with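 “tyramine.” for “tyramine. Fluorescence (Ex/Em 535/587 nm) is read at 5-min intervals over 30 min at 37 °C.”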

SMILES | IC50 [nM]
CC(C)Nc1nnc(SCC(=O)N(Cc2cccc([N+](=O)[O-])c2)c2ccc(F)cc2)s1 | 1070
COCCNc1nnc(SCC(=O)N(Cc2cccc([N+](=O)[O-])c2)c2ccc(F)cc2)s1 | 60
CCCCNc1nnc(SCC(=O)N(Cc2cccc([N+](=O)[O-])c2)c2ccc(F)cc2)s1 | 1170

These molecules were tested against T1, Amine oxidase [flavin-containing] A (assay: Inhibition of human recombinant MAO-A at 0.1 nM using tyramine as substrate preincubated with enzyme for 30 mins followed by incubation with substrate for 30 mins by Amplex Red reagent based fluorometric method relative to control). Conditions: 0.5 h, time 60 min.
Summary of the method: as §1

SMILES | inhibition at 0.0001 µM [%]
CC(C)Nc1nnc(SCC(=O)N(Cc2cccc([N+](=O)[O-])c2)c2ccc(F)cc2)s1 | 10.8
COCCNc1nnc(SCC(=O)N(Cc2cccc([N+](=O)[O-])c2)c2ccc(F)cc2)s1 | 20.1
CCCCNc1nnc(SCC(=O)N(Cc2cccc([N+](=O)[O-])c2)c2ccc(F)cc2)s1 | 11.1

Each molecule was assayed against T1, Amine oxidase [flavin-containing] A (assay: Inhibition of human recombinant MAO-A at 1 mM using tyramine as substrate preincubated with enzyme for 30 mins followed by incubation with substrate for 30 mins by Amplex Red reagent based fluorometric method relative to control). Conditions: 0.5 h, time 60 min.
Summary of the method: as §1

SMILES | inhibition at 1000 µM [%]
CC(C)Nc1nnc(SCC(=O)N(Cc2cccc([N+](=O)[O-])c2)c2ccc(F)cc2)s1 | 92.5
COCCNc1nnc(SCC(=O)N(Cc2cccc([N+](=O)[O-])c2)c2ccc(F)cc2)s1 | 94.1
CCCCNc1nnc(SCC(=O)N(Cc2cccc([N+](=O)[O-])c2)c2ccc(F)cc2)s1 | 90.5

These molecules were tested against T2, Amine oxidase [flavin-containing] B (Homo sapiens, UniProt P27338) (assay: Inhibition of human recombinant MAO-B at 100 uM using tyramine as substrate preincubated with enzyme for 30 mins followed by incubation with substrate for 30 mins by Amplex Red reagent based fluorometric method relative to control). Conditions: 0.5 h, read-out: INH.
T2 sequence (P27338 whole entry): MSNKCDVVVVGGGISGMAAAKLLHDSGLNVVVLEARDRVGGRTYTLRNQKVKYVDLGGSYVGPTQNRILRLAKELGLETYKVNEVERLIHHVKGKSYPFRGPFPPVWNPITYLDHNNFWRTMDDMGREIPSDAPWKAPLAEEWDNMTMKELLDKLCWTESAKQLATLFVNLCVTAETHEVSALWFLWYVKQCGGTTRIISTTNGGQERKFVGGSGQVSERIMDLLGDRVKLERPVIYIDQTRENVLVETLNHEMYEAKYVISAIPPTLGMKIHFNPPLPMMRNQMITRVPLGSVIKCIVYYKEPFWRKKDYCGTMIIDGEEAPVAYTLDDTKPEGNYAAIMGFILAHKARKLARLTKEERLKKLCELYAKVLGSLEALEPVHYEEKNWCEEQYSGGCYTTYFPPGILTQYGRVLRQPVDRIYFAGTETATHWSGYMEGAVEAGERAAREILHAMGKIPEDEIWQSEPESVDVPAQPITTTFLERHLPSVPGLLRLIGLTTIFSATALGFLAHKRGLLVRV

SMILES | inhibition at 100 µM [%]
CC(C)Nc1nnc(SCC(=O)N(Cc2cccc([N+](=O)[O-])c2)c2ccc(F)cc2)s1 | 28.5
COCCNc1nnc(SCC(=O)N(Cc2cccc([N+](=O)[O-])c2)c2ccc(F)cc2)s1 | 25.7
CCCCNc1nnc(SCC(=O)N(Cc2cccc([N+](=O)[O-])c2)c2ccc(F)cc2)s1 | 34.3

Each molecule was assayed against T1, Amine oxidase [flavin-containing] A (assay: Inhibition of human recombinant MAO-A at 0.1 uM using tyramine as substrate preincubated with enzyme for 30 mins followed by incubation with substrate for 30 mins by Amplex Red reagent based fluorometric method relative to control). Conditions: 0.5 h, time 60 min.
Summary of the method: as §1

SMILES | inhibition at 0.1 µM [%]
CC(C)Nc1nnc(SCC(=O)N(Cc2cccc([N+](=O)[O-])c2)c2ccc(F)cc2)s1 | 43
COCCNc1nnc(SCC(=O)N(Cc2cccc([N+](=O)[O-])c2)c2ccc(F)cc2)s1 | 61.1
CCCCNc1nnc(SCC(=O)N(Cc2cccc([N+](=O)[O-])c2)c2ccc(F)cc2)s1 | 33.6

What follows are molecules tested against T1, Amine oxidase [flavin-containing] A (assay: Competitive inhibition of human recombinant MAO-A using tyramine as substrate preincubated with enzyme for 30 mins followed by substrate addition and measured for 30 mins by Lineweaver-burk plot analysis). Conditions: not given.

SMILES | Ki [nM]
COCCNc1nnc(SCC(=O)N(Cc2cccc([N+](=O)[O-])c2)c2ccc(F)cc2)s1 | 33

Each molecule was assayed against T1, Amine oxidase [flavin-containing] A (assay: Inhibition of human recombinant MAO-A at 1 uM using tyramine as substrate preincubated with enzyme for 30 mins followed by incubation with substrate for 30 mins by Amplex Red reagent based fluorometric method relative to control). Conditions: 0.5 h, time 60 min.
Summary of the method: as §1

SMILES | inhibition at 1 µM [%]
CC(C)Nc1nnc(SCC(=O)N(Cc2cccc([N+](=O)[O-])c2)c2ccc(F)cc2)s1 | 46
COCCNc1nnc(SCC(=O)N(Cc2cccc([N+](=O)[O-])c2)c2ccc(F)cc2)s1 | 72.7
CCCCNc1nnc(SCC(=O)N(Cc2cccc([N+](=O)[O-])c2)c2ccc(F)cc2)s1 | 47.3

What follows are molecules tested against T2, Amine oxidase [flavin-containing] B (assay: Inhibition of human recombinant MAO-B at 1 mM using tyramine as substrate preincubated with enzyme for 30 mins followed by incubation with substrate for 30 mins by Amplex Red reagent based fluorometric method relative to control). Conditions: 0.5 h, read-out: INH.

SMILES | inhibition at 1000 µM [%]
CC(C)Nc1nnc(SCC(=O)N(Cc2cccc([N+](=O)[O-])c2)c2ccc(F)cc2)s1 | 36
COCCNc1nnc(SCC(=O)N(Cc2cccc([N+](=O)[O-])c2)c2ccc(F)cc2)s1 | 38.6
CCCCNc1nnc(SCC(=O)N(Cc2cccc([N+](=O)[O-])c2)c2ccc(F)cc2)s1 | 40.6

What follows are molecules tested against T1, Amine oxidase [flavin-containing] A (assay: Inhibition of human recombinant MAO-A at 10 uM using tyramine as substrate preincubated with enzyme for 30 mins followed by incubation with substrate for 30 mins by Amplex Red reagent based fluorometric method relative to control). Conditions: 0.5 h, time 60 min.
Summary of the method: as §1

SMILES | inhibition at 10 µM [%]
CC(C)Nc1nnc(SCC(=O)N(Cc2cccc([N+](=O)[O-])c2)c2ccc(F)cc2)s1 | 86.1
COCCNc1nnc(SCC(=O)N(Cc2cccc([N+](=O)[O-])c2)c2ccc(F)cc2)s1 | 80.6
CCCCNc1nnc(SCC(=O)N(Cc2cccc([N+](=O)[O-])c2)c2ccc(F)cc2)s1 | 76

What follows are molecules tested against T1, Amine oxidase [flavin-containing] A (assay: Inhibition of human recombinant MAO-A assessed as enzyme residual activity using tyramine as substrate at 4XIC50 incubated with enzyme for 15 mins followed by substrate addition by Amplex Red reagent based fluorometric method relative to control). Conditions: 0.25 h.
Summary of the method: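 Recombinant hMAO-A (1 U mL⁻¹) preincubated with inhibitor for 15 min at 37 °C in 0.05 M potassium phosphate, pH 7.4, with 5% sucrose and 1% DMSO. The mixture was dialysed 24 h at 4 °C (12 000 Da cut-off) against 100 mM potassium phosphate, pH 7.4, 5% sucrose, with two buffer changes. Residual activity was then measured in triplicate and reported as mean ± SEM.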

SMILES | Activity [%]
COCCNc1nnc(SCC(=O)N(Cc2cccc([N+](=O)[O-])c2)c2ccc(F)cc2)s1 | 25.956
